Assay type in all cases: functional
Assay [1] concerns UACC-62. The assay can be described thus: Growth inhibition of human UACC62 cells after 48 hrs by Sulforhodamine B assay. Conditions: UACC-62, 48 h. In a few lines: (§1)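 Five-concentration stage in the […]-cell-line panel, using 10-fold or ½-log serial dilutions made from a DMSO stock (400-fold). Cells were preincubated 24 h at 37 °C, then drug-exposed 48 h. A time-zero plate was fixed with TCA at dosing, adherent cells were fixed with cold TCA (10% final), and protein was stained with SRB, absorbance 515 nm. GI50 was where [(Ti−Tz)/(C−Tz)]×100 = 50, from the percent growth vs log concentration plot, expressed as log10 GI50.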
On the technique in general: The SRB assay estimates cell density from bound dye.

The subject of assay [2] is ACHN. The assay can be described thus: Growth inhibition of human ACHN cells after 48 hrs by Sulforhodamine B assay. In a few lines:
(§2)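 Five-concentration SRB assay using 10-fold or ½-log serial dilutions from a DMSO stock. Exposure is 48 h at 37 °C in 5% CO2 after 24 h preincubation. TCA fixation is followed by SRB staining and a reading at 515 nm. Percentage growth is computed from time-zero, control and treated absorbances. GI50 is the concentration where [(Ti−Tz)/(C−Tz)]×100 = 50, read from the plot against log concentration.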

Assay [3] concerns TK-10. As to the kind of experiment: Growth inhibition of human TK10 cells after 48 hrs by Sulforhodamine B assay. Conditions: TK-10, 48 h. In a few lines:
as §1

In assay [4] the test system is HOP-62. The assay can be described thus: Growth inhibition of human HOP62 cells after 48 hrs by Sulforhodamine B assay. Conditions: HOP-62, 48 h. Summed up: as §2
Assay [5] concerns NCI-H23. As to the kind of experiment: Growth inhibition of human NCI-H23 cells after 48 hrs by Sulforhodamine B assay. Conditions: NCI-H23, 48 h. In a few lines:
(§3)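 Cells were preincubated 24 h at 37 °C, 5% CO2, and a time-zero plate was TCA-fixed. Five concentrations were made by serial dilution from a DMSO stock (400-fold the top concentration) and incubated 48 h. Adherent cells were fixed with 10% final TCA and suspension cells with 16%. Plates were stained with 0.4% SRB and read at 515 nm. GI50 is the concentration giving 50% reduction in net protein increase versus control.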

For assay [6], the system named is SK-MEL-28. As to the kind of experiment: Growth inhibition of human SK-MEL-28 cells after 48 hrs by Sulforhodamine B assay. Conditions: SK-MEL-28, 48 h. In a few lines:
as §3

Assay [7] deals with SK-MEL-2. As to the kind of experiment: Growth inhibition of human SK-MEL-2 cells after 48 hrs by Sulforhodamine B assay. Conditions: SK-MEL-2, 48 h. Summed up: as §3
The subject of assay [8] is OVCAR-8. As to the kind of experiment: Growth inhibition of human OVCAR8 cells after 48 hrs by Sulforhodamine B assay. To be noted: OVCAR-8, 48 h. In a few lines:
as §3

The subject of assay [9] is SK-MEL-5. The assay can be described thus: Growth inhibition of human SK-MEL-5 cells after 48 hrs by Sulforhodamine B assay. Conditions: SK-MEL-5, 48 h. In a few lines:
as §3

The subject of assay [10] is NCI-H322M. As to the kind of experiment: Growth inhibition of human NCI-H322M cells after 48 hrs by Sulforhodamine B assay. Summed up:
as §3

For assay [11], the system named is DU-145. As to the kind of experiment: Growth inhibition of human DU145 cells after 48 hrs by Sulforhodamine B assay. To be noted: DU-145, 48 h. Summed up:
as §2

Assay [12] has as its system MOLT-4. As to the kind of experiment: Growth inhibition of human MOLT4 cells after 48 hrs by Sulforhodamine B assay. To be noted: MOLT-4, 48 h. Summed up:
as §3

Assay [13] concerns SNB-75. The assay can be described thus: Growth inhibition of human SNB75 cells after 48 hrs by Sulforhodamine B assay. Conditions: SNB-75, 48 h. In a few lines: as §3
Assay [14] relates to A498. The assay can be described thus: Growth inhibition of human A498 cells after 48 hrs by Sulforhodamine B assay. Conditions: A498, 48 h. Summed up: as §2
Assay [15] relates to HOP-92. The assay can be described thus: Growth inhibition of human HOP92 cells after 48 hrs by Sulforhodamine B assay. To be noted: HOP-92, 48 h. In a few lines:
as §2

A value given as a limit tells only on which side of the number the result lay.

As for `O=c1[nH]c(-c2ccncc2)nc2sc3c(c12)CCCCCC3`, the concentration for 50% growth inhibition (GI50) in [1], in assay [2], in assay [3], in assay [4], in assay [5] and in [6] was greater than 100 µM in each case. Besides, the concentration for 50% growth inhibition (GI50) in assay [7], in assay [8], in assay [9], in [10], in assay [11] and in assay [12] was greater than 100 µM throughout. Moreover, the GI50 (in general, the concentration giving 50% growth inhibition) is 2.69 µM in assay [13], greater than 100 µM in assay [14] and greater than 100 µM in [15].
As to `NNc1nc(-c2ccccn2)nc2sc3c(c12)CCCCCC3`, the GI50 in assay [1] is 5.89 µM; in assay [2], 4.9 µM; in assay [3] it was 9.12 µM; in [4], 8.51 µM; in assay [5] it was 8.91 µM; in [6] it was 14.8 µM. Also, the GI50 was 14.5 µM in [7]; 4.37 µM in assay [8]; 3.16 µM in [9]; 5.37 µM in assay [10]; 9.55 µM in [11]; 3.63 µM in assay [12]. The concentration for 50% growth inhibition (GI50) in assay [13] is 12.6 µM; in assay [14] it was 1.86 µM; in [15], 3.55 µM.
As for `O=c1[nH]c(-c2ccccn2)nc2sc3c(c12)CCCCCC3`, the concentration for 50% growth inhibition (GI50) in assay [1] is 5.5 µM; in [2], 5.25 µM; in assay [3], greater than 100 µM; in [4], 6.31 µM; in [5], 11 µM; in assay [6], 6.03 µM. The GI50 was greater than 100 µM in assay [7]; 4.37 µM in [8]; 2.95 µM in [9]; 85.1 µM in [10]; 6.76 µM in assay [11]; 2.4 µM in [12]. Besides, the figures for the 50% growth inhibitory concentration (GI50) in assay [13], in assay [14] and in assay [15] were 85.1 µM, 1.32 µM and 3.89 µM, respectively.
As for `COc1ccc(N2CCN(c3nc(-c4ccccn4)nc4sc5c(c34)CCCCCC5)CC2)cc1`, the concentration for 50% growth inhibition (GI50) in assay [1] is 6.92 µM; in [2], 5.13 µM; in [3] it was greater than 100 µM; in assay [4], 11.5 µM; in [5], 17 µM; in assay [6], greater than 100 µM. The concentration for 50% growth inhibition (GI50) in assay [7] is 18.2 µM; in assay [8], 5.25 µM; in [9], 2.82 µM; in assay [10], 5.5 µM; in assay [11] it was 28.2 µM; in [12], 3.24 µM. In addition, the concentration for 50% growth inhibition (GI50) in assay [13] is 26.3 µM; in assay [14] it was 3.31 µM; in assay [15], 3.24 µM.

The values are drawn from ChEMBL document CHEMBL2375304, “Synthesis and anticancer activity of novel 2-pyridyl hexahyrocyclooctathieno[2,3-d]pyrimidine derivatives” (2013).
